GSK3A inh: blocks human GSK-3 alpha kinase | AID 2650 | ADP-Glo luminescence, 60 min | inhibition, % at 10 µM | 320,000 compounds, 0.1% hits | P49840;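 active means more than half of replicates show inhibition above 20%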;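 further: GST-tagged GSK-3 alpha with peptide substrate and 25 µM ATP; 0% = DMSO neutral wells and 100% = GW8510 positive control wells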
Target sequence (P49840 whole entry, looked up): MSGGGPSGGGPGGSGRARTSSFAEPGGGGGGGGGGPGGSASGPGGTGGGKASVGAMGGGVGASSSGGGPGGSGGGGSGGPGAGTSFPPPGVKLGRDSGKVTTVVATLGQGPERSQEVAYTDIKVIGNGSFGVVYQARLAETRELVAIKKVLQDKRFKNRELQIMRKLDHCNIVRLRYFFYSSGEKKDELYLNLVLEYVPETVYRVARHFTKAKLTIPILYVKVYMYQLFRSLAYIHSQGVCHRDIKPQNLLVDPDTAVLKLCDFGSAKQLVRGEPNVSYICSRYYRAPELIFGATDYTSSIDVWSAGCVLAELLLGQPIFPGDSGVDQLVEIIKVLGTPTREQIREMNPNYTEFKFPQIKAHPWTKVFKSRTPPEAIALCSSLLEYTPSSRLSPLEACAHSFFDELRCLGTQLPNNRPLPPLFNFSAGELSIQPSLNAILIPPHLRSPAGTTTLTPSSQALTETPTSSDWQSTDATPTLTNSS
MEKK2 WT-MEK5: raises or lowers MEK5 binding to wildtype human MEKK2 PB1 domain; 290,000 compounds, 1.1% hits; AID 1531; bead flow cytometry, Alexa488-MEK5 binding to MEKK2 WT; actives lie on both sides; Q9Y2U5; binding response (% of control), % at 10 µM; in the data active means binding response below about 67% or above about 130%
STK33 inh: blocks human STK33 kinase activity; purified STK33, MBP phosphorylation, ADP-Glo luminescence; inhibition, % at 10 µM; 320,000 compounds, 0.073% hits; Q9BYT3; AID 2661;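 active means inhibition at or above 25%, using the most active replicate where run in duplicate; inactive means inhibition below 25%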
GSK3beta inhib: blocks human GSK3beta kinase activity | P49841 | GST-GSK3beta kinase, ADP-Glo luminescence, 60 min; hits give low values | activity score (negative = inhibition), % at 10 µM | 300,000 compounds, 0.038% hits | AID 2097;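 active means more than half of replicate wells score below -50%, meaning over 50% inhibition versus plate controls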;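 further: 0% = median DMSO wells and -100% = median GW8510 positive control wells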
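Assay system: GST-tagged human GSK3beta kinase, cell-free; Input: 1.6 ng GSK3beta; Medium: Tris/MgCl2 kinase buffer; Timing: 60 min enzyme reaction, room temperature; Signal: ADP-Glo luminescence quantifying ADP generated by kinase; Evaluation: score relative to plate controls; Benchmarks: DMSO neutral wells and GW8510 at 20 µM as positive.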
MEKK3 PB1 HTS: raises or lowers MEK5 binding to the human MEKK3 PB1 domain | binding response (% of control), % at 10 µM | Q99759 | 290,000 compounds, 1.4% hits | bead-based flow cytometry, Alexa488-MEK5 binding to MEKK3; actives lie on both sides; 0 = blocked by unlabeled MEK5, 100 = vehicle | AID 1529;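 active means binding response more than 3 SD above or below the average of its plate-row segment, actives on both sides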;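 further: Alexa488 bead fluorescence after subtracting the streptavidin-only scavenger bead signal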
MEKK2 mut-MEK5: signal of MEK5 binding to mutant human MEKK2 PB1 domain; bead flow cytometry, Alexa488-MEK5 binding to MEKK2 mutant; percent response, % at 10 µM; 290,000 compounds, 0.35% hits; in the data active means percent response above about 24%, passing the limit was not always enough
MEKK2wt confirm: raises or lowers MEK5 binding to wildtype human MEKK2, retest; shares compounds with MEKK3 PB1 HTS; bead flow cytometry, Alexa488-MEK5 binding to MEKK2 WT; actives lie on both sides; binding response (% of control), % at 10 µM; 5,900 compounds, 2.4% hits; AID 1892; in the data active means binding response below about 16% or above about 210%; inactive means in between
MEKK2mut confirm: signal of MEK5 binding to mutant human MEKK2, retest. percent response, % at 10 µM. shares compounds with MEKK3 PB1 HTS. 5,900 compounds, 2% hits. bead flow cytometry, Alexa488-MEK5 binding to MEKK2 mutant; in the data active means percent response mostly above about 71%, no sharp cut-off; inactive means mostly below about 38%;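 further: higher means compound restores mutant binding toward wildtype level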
MEKK3-MEK5 inh: MEKK3-MEK5 PB1 inhibition, single concentration confirmation; shares compounds with MEKK3 PB1 HTS; bead flow cytometry, Alexa488-MEK5 binding to MEKK3; hits give low values; binding response (% of control), % at 10 µM; 5,900 compounds, 1.8% hits; AID 1894;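 active means binding response below 72% of control, or above a set upper limit, though filed actives all read lower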;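 further: 100% = DMSO only wells and 0% = binding blocked by excess unlabeled MEK5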
* marks the source's active call; other numbers are inactive results; . = no result given; [ ] = another dose, or the depositor's remark. In the library only some 2.1% were active in any assay of this set; here they are far more common.

SMILES	GSK3A inh	MEKK2 WT-MEK5	STK33 inh	GSK3beta inhib	MEKK3 PB1 HTS	MEKK2 mut-MEK5	MEKK2wt confirm	MEKK2mut confirm	MEKK3-MEK5 inh
O=C(COc1ccc(S(=O)(=O)N2CCCC2)cc1)NCC1CCCO1 (stereo not given)	0.1	102.0	-0.1	0.0	115.0	6.0	.	.	.
COc1cc2c(cc1OC)CN(C1CCCN(Cc3cc(Cl)ccc3O)C1)CC2 (stereo not given)	3.9	111.0	-0.1	1.1	100.0	4.0	.	.	.
CCOC(=O)Cc1csc(NC(=S)NC(=O)c2cccc([N+](=O)[O-])c2)n1	0.5	108.0	-1.8	-2.2	139.0*	1.0	106.0	4.0	103.0
N#Cc1ccsc1NC(=O)CN1CCN(c2ccccc2O)CC1	1.1	100.0	-0.3	-2.6	64.0*[inhibitor]	2.0	97.0	-2.0	101.0
Cc1ccc(C)c(OCCCN2CCc3ccccc3C2)c1	-2.0	117.0	-0.9	4.7	98.0	7.0	.	.	.
CCc1nc2ccccc2c(C(=O)OCC(=O)NC(=O)c2cccn2C)c1C	1.1	72.0	1.0	3.0	67.0*[inhibitor]	-18.0	101.0	3.0	105.0
N#C/C(=C\c1ccc(Sc2nc3ccccc3[nH]2)o1)c1ccccc1	0.9	101.0	-0.6	-0.4	107.0	7.0	.	.	.
COc1ccc(NC(=O)N2CCCC2C(=O)NCc2ccc(C)cc2)cc1 (stereo not given)	-1.3	114.0	0.9	0.4	73.0*[inhibitor]	62.0*	101.0	0.0	104.0
O=C(NNC(=S)Nc1cccc(C(F)(F)F)c1)c1cccc(Cl)c1	-2.8	99.0	-0.8	-6.7	100.0	-1.0	.	.	.
COc1ccc(C(=O)Nc2ccc3nc(N4CCN(C)CC4)cc(C)c3c2)c(OC)c1	0.6	156.0*	2.1	-1.5	106.0	24.0*	142.0	34.0	108.0
Cc1ccc(NC(=O)C(OC(=O)c2cc(C)oc2C)c2ccccc2)cc1 (stereo not given)	1.5	102.0	-0.8	-1.3	100.0	-8.0	.	.	.
N#Cc1c(NC(=O)CSc2nc(-c3ccco3)cc(C(F)(F)F)n2)sc2c1CCCC2	-0.5	98.0	0.0	.	99.0	-5.0	.	.	.
CCN(CC)CCOC(=O)c1ccc(N/C=C(/C#N)c2nc(-c3ccc(OC)c(OC)c3)cs2)cc1	0.0	94.0	8.0	0.2	29.0*[inhibitor]	-1.0	53.0	-45.0	15.0*
C=C1CCC[C@]2(C)C[C@H]3OC(=O)C(CNC(C)CCCC(C)C)[C@H]3CC12 (stereo not given in full)	1.3	138.0*	-1.7	-2.0	109.0	17.0	138.0	29.0	107.0
COc1ccc2c(c1)C(C1=C(O)CC(C)(C)CC1=O)C1=C(CC(C)(C)CC1=O)O2 (stereo not given)	-0.2	100.0	-0.5	-0.6	101.0	3.0	.	.	.
O=C(O)CC(NC(=O)Cc1ccc(Cl)cc1)c1ccco1 (stereo not given)	-1.5	105.0	-0.4	0.3	102.0	10.0	.	.	.
Cn1c2ccccc2c2nn(-c3ccccc3)c(=O)cc21	-5.4	106.0	-0.6	4.4	104.0	4.0	.	.	.
CCOC(=O)N1CCN(CCCc2ccccc2)CC1	-0.4	107.0	-0.8	1.0	96.0	5.0	.	.	.
Cc1ccc(NS(=O)(=O)c2c(C)[nH]c(C)c2C(=O)N2CCCCC2)c(Cl)c1	-0.9	96.0	-0.6	-0.5	98.0	-2.0	.	.	.
Cc1cccc(-c2ccc(NC(=O)C3CCN(CC4CC4)CC3)cc2)c1	-0.5	159.0*	-0.7	1.3	121.0	35.0*	134.0	28.0	102.0
CCOC(=O)Cc1csc(NC(=S)NC(=O)c2ccccc2)n1	-3.8	108.0	-2.4	3.5	126.0	0.0	.	.	.
CC(C)c1ccc(/C=C/C(=O)Nc2ccc(CN3CCOCC3)cc2)cc1	-3.3	95.0	-0.8	3.7	93.0	-17.0	.	.	.
COc1ccc2[nH]c(C(=O)N3CCNCC3)cc2c1OC	.	100.0	.	2.0	97.0	-5.0	.	.	.
Cc1ccc(NC(=O)N2CCCC2C(=O)Nc2nnc(C(C)C)s2)cc1 (stereo not given)	-1.4	108.0	-0.5	-2.6	101.0	5.0	.	.	.
CCNC(=O)CSc1nnc(C2CC2)n1-c1ccccc1	1.9	101.0	-0.1	-1.0	106.0	8.0	.	.	.
SMILES	GSK3A inh	MEKK2 WT-MEK5	STK33 inh	GSK3beta inhib	MEKK3 PB1 HTS	MEKK2 mut-MEK5	MEKK2wt confirm	MEKK2mut confirm	MEKK3-MEK5 inh
CCOC(=O)c1cnc2c(c(C)nn2CC)c1NC1CC1	-2.7	99.0	-0.7	1.7	100.0	-3.0	.	.	.
CN1CCN(c2ccc(Cl)cc2NC(=O)/C=C/c2cccc(F)c2)CC1	-1.4	149.0*	-0.2	-2.6	103.0	18.0	151.0	37.0	106.0
Cc1cc(=O)[nH]c(N/N=C/C2=C(N3CCOCC3)C(=C\c3ccc(Cl)cc3)/CC2)n1	0.4	112.0	0.5	1.1	135.0*	2.0	101.0	-2.0	101.0
CN(C)CCN(C(=O)c1ccc2ccccc2c1)c1nc2cc3c(cc2s1)OCCO3	0.6	125.0	-0.6	-0.4	102.0	13.0	.	.	.
Cc1cccc(NC(=O)COC(=O)Cc2cccc(C(F)(F)F)c2)c1C	0.2	117.0	-1.1	0.7	145.0*	1.0	103.0	8.0	103.0
CCCN(Cc1nnc(-c2cccs2)o1)C(=O)c1cccc(S(=O)(=O)N2CCOCC2)c1	2.3	.	0.2	.	.	.	.	.	.
COc1ccc2cc3cc(C(=O)Nc4ccccc4N4CCN(C)CC4)oc3nc2c1	5.2	173.0*	3.4	-1.0	113.0	21.0	158.0	33.0	110.0
O=C(O)CCCCCN1C(=O)C(O)=C(C(=O)/C=C/c2ccccc2)C1c1cccc([N+](=O)[O-])c1 (stereo not given)	-1.9	91.0	-0.6	5.3	95.0	-12.0	.	.	.
CNS(=O)(=O)c1cccc(C(=O)OCC(=O)/C=C2/N(C)c3ccccc3C2(C)C)c1	0.8	108.0	1.2	-12.8	131.0*	1.0	106.0	-2.0	100.0
CCOc1ccc(S(=O)(=O)N2CCCC(C(=O)NCc3ccncc3)C2)cc1C (stereo not given)	1.4	96.0	0.0	4.1	100.0	0.0	.	.	.
CCCCC1=CC2=C(c3ccco3)C(=O)C(C)(OC(=O)c3ccc(OC)cc3)C(=O)C2=CN1Cc1ccc2c(c1)OCO2 (stereo not given)	-1.9	138.0*	-1.2	-1.9	120.0	1.0	83.0	-9.0	87.0
CC(C)c1nnc(NC(=O)C2CCCN2C(=O)Nc2ccccc2F)s1 (stereo not given)	-4.6	129.0	1.0	0.8	151.0*	7.0	100.0	-3.0	100.0
CC(NC(=O)/C=C/c1cnc2ccccc2n1)C12CC3CC(CC(C3)C1)C2 (stereo not given)	-2.6	102.0	-1.6	1.5	134.0*	0.0	97.0	0.0	104.0
